The full list was thinned out, with hits kept by preference.
INS-1E ATP HTS = rescue of cytokine-induced death in INS-1E beta cells. protection from cytokine-induced ATP loss, % at 10 µM. 0.1% of 20,000 active. INS-1E cytokine-induced death, ATP luminescence, 48 h; normalised: neutral wells 0, positive control 100;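 active means mean replicate protection from cytokine-induced ATP loss at least 50% and at least 75% of replicates each reaching 50%; inconclusive means meets only one of the two criteria, mean or replicate share; inactive means fails both the mean and replicate share criteria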
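Material: INS-1E rat cells; Quantity: 8000 cells/well; Buffer or medium: phenol-red-free RPMI with 5% fetal bovine serum; Probe or stimulus: cytokine cocktail of IFN-γ, TNF-α and IL-1β; Compound dosing: single test concentration per compound, delivered by pin transfer; Incubation: 48 h co-treatment, 10 min post-lysis read; Signal: CellTiter-Glo luminescence.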
T cruzi intra = inhibitors of intracellular Trypanosoma cruzi. intracellular Trypanosoma cruzi in host cells, plate reader. activity score (inhibition), % at 5.01 µM. 4.9% of 22,000 active. AID 651903; in the data active means activity score above about 55%; inconclusive means no clear call, values can overlap the other calls;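 further: parasites and compound incubated about four days before reading; 0% = median of neutral control wells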
YB-1 expression = YB-1 expression inhibition. delta delta Cp (YB-1 minus CDIP) (no concentration beside the values). U2OS, qRT-PCR YB-1 vs CDIP delta delta Cp, 16 h; active compounds read high; zero = DMSO, each unit about twofold. 0.37% of 30,000 active. AID 434959;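 active means delta delta Cp rounded down to an integer at or above 3, about 3 SD of DMSO wells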;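 further: higher means less YB-1 transcript or more CDIP transcript relative to DMSO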
Starred values were filed as active, the others as inactive; ? = inconclusive; nt = no result given.

SMILES | INS-1E ATP HTS | T cruzi intra | YB-1 expression
C[C@@H]1CN([C@H](C)CO)C(=O)Cc2cc(NC(=O)Nc3cccc4ccccc34)ccc2O[C@@H]1CN(C)Cc1ccc2c(c1)OCO2 | -34 | 71* | 0.22
C[C@@H]1CCCCO[C@@H](CN(C)C(=O)Nc2ccc(C(F)(F)F)cc2)[C@@H](C)CN([C@H](C)CO)C(=O)c2cc(NS(=O)(=O)c3ccccc3)ccc2O1 | -4 | 61* | -0.21
CCCCCCC/C=C/C(=O)CCc1ccc(O)c(OC)c1 | nt | nt | 0.27
CCC1=NC(C(F)(F)F)(C(F)(F)F)C2=C(CC(C)(C)CC2=O)N1Cc1ccccc1 | nt | nt | -0.91
COc1ccc(NC(=O)Nc2cccc3c2O[C@H](CN(C)Cc2ccc(C(=O)Nc4ccccc4N)cc2)[C@H](C)CN([C@@H](C)CO)C3=O)cc1 | 2 | 46 | 0.1
C[C@@H]1CCCCO[C@H](CN(C)C(=O)Nc2ccc(C(F)(F)F)cc2)[C@@H](C)CN([C@H](C)CO)C(=O)c2cc(NC(=O)Cc3ccccc3)ccc2O1 | -20 | 71* | -0.28
C[C@H](CO)N1C[C@H](C)[C@@H](CN(C)Cc2ccncc2)Oc2c(NC(=O)c3ccncc3)cccc2C1=O | -1 | -34 | -0.24
COc1ccc(NC(=O)Nc2ccc3c(c2)CC(=O)N([C@H](C)CO)C[C@H](C)[C@H](CN(C)Cc2ccc(Oc4ccccc4)cc2)O3)cc1 | -37 | 32 | 0.00041
C[C@@H]1CN([C@H](C)CO)C(=O)Cc2cc(NC(=O)C3CCCCC3)ccc2O[C@@H]1CN(C)Cc1ccc(-c2ccccc2)cc1 | -77 | ? | 0.069
C=C1C(=O)O[C@@H]2CC=C(CCC(C)O)C(C)C[C@@H]12 (some centres undefined) | nt | nt | 0.32
C[C@H]1CN([C@@H](C)CO)C(=O)c2cccc(NS(=O)(=O)c3ccccc3)c2O[C@@H]1CN(C)Cc1ccc(C(=O)Nc2ccccc2N)cc1 | -11 | 44 | -0.28
COc1ccc(N2Cc3ccccc3C3(CCOCC3)C2=N)cc1 | nt | nt | 0.15
CNS(=O)(=O)c1ccc(C(F)(F)F)cc1S(=O)c1ccccc1C(=O)O (centres undefined) | nt | nt | 0.39
C[C@H]1CN([C@@H](C)CO)C(=O)c2cccc(NC(=O)c3nc4ccccc4s3)c2O[C@H]1CN(C)S(=O)(=O)c1ccc(Cl)cc1 | 2 | 36 | -0.16
C[C@H]1CN([C@@H](C)CO)C(=O)Cc2cc(NC(=O)c3ccncc3)ccc2O[C@H]1CN(C)Cc1ccc(C(=O)Nc2ccccc2N)cc1 | 1 | 34 | -0.82
Cc1cccc(C(=O)N(CC#N)CC#N)c1 | nt | nt | 0.074
Cc1ccc(S(=O)(=O)Nc2ccc3c(c2)CC(=O)N([C@H](C)CO)C[C@@H](C)[C@H](CN(C)CC2CCCCC2)O3)cc1 | -6 | 85* | 0.002
C[C@@H]1CN([C@@H](C)CO)C(=O)c2cc(NC(=O)Cc3cn(C)c4ccccc34)ccc2O[C@@H]1CN(C)Cc1ccc(C(=O)Nc2ccccc2N)cc1 | 12 | 22 | -0.17
Cc1noc(C)c1S(=O)(=O)N(C)C[C@H]1OCCCC[C@@H](C)Oc2ccc(NC(=O)Nc3ccc(C(F)(F)F)cc3)cc2C(=O)N([C@H](C)CO)C[C@@H]1C | -23 | 70* | 0.31
FC(F)(F)c1cc(-c2ccc3ccccc3c2)no1 | nt | nt | -0.2
C[C@@H]1CN([C@@H](C)CO)C(=O)c2cccc(NC(=O)c3nc4ccccc4s3)c2O[C@H]1CN(C)Cc1ccc(C(=O)Nc2ccccc2N)cc1 | 19 | 70* | -0.43
C[C@@H]1CN([C@H](C)CO)C(=O)Cc2cc(NS(=O)(=O)c3ccc(Cl)cc3)ccc2O[C@@H]1CN(C)Cc1ccc(Cl)c(Cl)c1 | -65 | 67* | -3.7
C[C@H](CO)N1C[C@H](C)[C@H](CN(C)S(=O)(=O)c2cccs2)Oc2ncc(C#Cc3ccc(C(F)(F)F)cc3)cc2C1=O | -21 | 87* | 6*
COc1ccc(CN(C)C[C@@H]2Oc3ccc(NC(=O)Nc4cccc5ccccc45)cc3CC(=O)N([C@H](C)CO)C[C@@H]2C)cc1 | -4 | 19 | 0.37
CCCC(O)C#Cc1cnc2c(c1)C(=O)N([C@H](C)CO)C[C@H](C)[C@H](CN(C)Cc1ccccc1)O2 (some centres undefined) | nt | 21 | 0.058
SMILES | INS-1E ATP HTS | T cruzi intra | YB-1 expression
C[C@@H]1CN([C@H](C)CO)C(=O)Cc2cc(NC(=O)Cc3cn(C)c4ccccc34)ccc2O[C@@H]1CN(C)Cc1ccc(C(=O)Nc2ccccc2N)cc1 | -8 | 72* | -0.23
C[C@H]1CN([C@@H](C)CO)C(=O)c2cccc(NC(=O)c3nc4ccccc4s3)c2O[C@@H]1CN(C)Cc1ccc2c(c1)OCO2 | -27 | 59* | -0.032
Cc1ccc(S(=O)(=O)Nc2ccc3c(c2)C(=O)N([C@@H](C)CO)C[C@@H](C)[C@H](CN(C)Cc2ccc(-c4ccccc4)cc2)O3)cc1 | -8 | ? | 0.1
Cc1c(C)c(C)c(S(=O)(=O)N2CC(C)CC(C)C2)c(C)c1C (centres undefined) | nt | nt | 0.053
N/C(=N\S(=O)(=O)c1ccc(Cl)c(Cl)c1)c1ccccn1 | nt | nt | -0.014
C[C@@H]1CN([C@H](C)CO)C(=O)c2cccc(NC(=O)Nc3ccccc3)c2O[C@H]1CN(C)Cc1ccc(Oc2ccccc2)cc1 | -20 | 34 | -0.4
C[C@@H]1CN([C@H](C)CO)C(=O)c2cc(NC(=O)Nc3ccc(C(F)(F)F)cc3)ccc2O[C@H]1CN(C)S(=O)(=O)c1ccccc1 | -37 | 70* | -0.42
C[C@H](CO)N1C[C@H](C)[C@@H](CN(C)Cc2ccc(C(=O)Nc3ccccc3N)cc2)Oc2c(NS(=O)(=O)c3ccc(Cl)cc3)cccc2C1=O | -15 | 49 | -0.1
C[C@H](CO)N1C[C@H](C)[C@H](CN(C)Cc2ccccc2)Oc2ccc(NC(=O)Nc3ccc(C(F)(F)F)cc3)cc2C1=O | nt | 32* | -0.37
Cc1noc(C)c1S(=O)(=O)Nc1ccc2c(c1)C(=O)N([C@H](C)CO)C[C@H](C)[C@H](CN(C)Cc1ccc(C(F)(F)F)cc1)O2 | -12 | 63* | -0.59
COc1cccc(S(=O)(=O)N(C)C[C@@H]2Oc3ncc(-c4cccc(F)c4)cc3C(=O)N([C@H](C)CO)C[C@@H]2C)c1 | nt | 30 | 0.22
COc1ccc(CN(C)C[C@@H]2Oc3ccc(NS(=O)(=O)c4ccc(C)cc4)cc3CC(=O)N([C@@H](C)CO)C[C@@H]2C)cc1 | -1 | 46 | -0.13
COc1cc(O)c2c(=O)c(-c3ccc(O)cc3)coc2c1 | nt | nt | 3*
CC12CCC(c3c1nn(-c1ccccc1)c3C(F)(F)F)C2(C)C (centres undefined) | nt | nt | -0.054
COc1ccc(NC(=O)Nc2cccc3c2O[C@H](CN(C)Cc2ccc(C(=O)Nc4ccccc4N)cc2)[C@@H](C)CN([C@@H](C)CO)C3=O)cc1 | 24 | 56* | -0.74

Assay outcomes as filed in PubChem.
